Reference: ChEMBL document CHEMBL4706684, “Discovering High Potent Hsp90 Inhibitors as Antinasopharyngeal Carcinoma Agents through Fragment Assembling Approach” (J Med Chem, 2021)
The source made the active and inactive calls. No cut-off for these calls is given here.

Tests used:
[1] = target: T1, Heat shock protein HSP 90-alpha (Homo sapiens, UniProt P07900); assay: Inhibition of HSP90-alpha (unknown origin) expressed in Escherichia coli BL21 assessed as reduction in ATPase activity in presence of PEP, NADH and ATP by pyruvate kinase/lactic dehydrogenase based coupled enzyme assay
[2] = target: T2, Heat shock protein HSP 90-beta (Homo sapiens, UniProt P08238); assay: Inhibition of HSP90-beta (unknown origin) expressed in Escherichia coli BL21 assessed as reduction in ATPase activity in presence of PEP, NADH and ATP by pyruvate kinase/lactic dehydrogenase based coupled enzyme assay
CNE-2 = assay: Cytotoxicity in human CNE-2 cells assessed as reduction in cell viability incubated for 48 hrs by MTT assay; assay type: cell-based; details: CNE-2, 48 h
Summary of the method: (§1)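 Cells were seeded at 3 × 10³ cells per well and grown for 24 h at 37 °C in 5% CO₂. CNE2 was grown in RPMI 1640 and HeLa and HepG2 in DMEM, each with 10% FBS and 1% penicillin/streptomycin. Cells were exposed to 0−20 μM inhibitor for 48 h, with a DMSO solvent control. MTT (0.5 mg/mL) was then added for 3 h.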

[3] = target: T1, Heat shock protein HSP 90-alpha; assay: Binding affinity to HSP90-alpha (unknown origin) expressed in Escherichia coli BL21 by SPR assay
[4] = target: T2, Heat shock protein HSP 90-beta; assay: Binding affinity to HSP90-beta (unknown origin) expressed in Escherichia coli BL21 by SPR assay
HepG2 = assay: Cytotoxicity in human HepG2 cells assessed as reduction in cell viability incubated for 48 hrs by MTT assay; assay type: cell-based; details: HepG2, 48 h; summary of the method: as §1
HeLa = assay: Cytotoxicity in human HeLa cells assessed as reduction in cell viability incubated for 48 hrs by MTT assay; assay type: cell-based; summary of the method: as §1

T2 sequence (P08238 whole entry): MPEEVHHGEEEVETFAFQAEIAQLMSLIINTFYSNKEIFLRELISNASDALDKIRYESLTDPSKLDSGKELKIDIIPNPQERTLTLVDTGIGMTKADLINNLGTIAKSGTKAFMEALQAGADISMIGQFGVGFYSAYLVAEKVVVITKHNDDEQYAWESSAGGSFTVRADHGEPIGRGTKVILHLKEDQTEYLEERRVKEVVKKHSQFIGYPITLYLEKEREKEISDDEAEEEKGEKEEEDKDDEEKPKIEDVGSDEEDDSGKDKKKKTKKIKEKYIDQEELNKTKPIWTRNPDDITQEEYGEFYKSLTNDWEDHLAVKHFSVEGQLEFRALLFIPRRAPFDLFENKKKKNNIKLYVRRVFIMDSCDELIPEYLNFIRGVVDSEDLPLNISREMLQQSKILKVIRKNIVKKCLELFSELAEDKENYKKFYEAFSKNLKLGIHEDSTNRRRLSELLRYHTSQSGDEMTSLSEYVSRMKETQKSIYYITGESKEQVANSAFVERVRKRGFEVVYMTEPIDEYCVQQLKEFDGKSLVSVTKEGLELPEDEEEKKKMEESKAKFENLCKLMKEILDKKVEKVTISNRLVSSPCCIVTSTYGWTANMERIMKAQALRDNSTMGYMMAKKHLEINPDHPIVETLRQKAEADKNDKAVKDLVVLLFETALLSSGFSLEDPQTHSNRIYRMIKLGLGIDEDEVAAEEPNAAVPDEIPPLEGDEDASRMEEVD

| Activity [3] | SMILES | IC50 [1] | IC50 [2] | IC50 (CNE-2) | also measured |
| --- | --- | --- | --- | --- | --- |
|  | COc1ccc(-c2cn(Cc3ccc(C(C)(C)C)cc3)nn2)c([N+](=O)[O-])c1 | 5 µM | 5 µM | 1.6 µM |  |
|  | CC(C)(C)c1ccc(Cn2cc(-c3ccc(O)cc3)nn2)c(O)c1 | > 40 µM | > 40 µM | > 20 µM |  |
| Active | Cc1noc(N)c1C |  |  |  |  |
| Active | CC(=O)c1ccc(-n2ccnc2)cc1 |  |  |  |  |
|  | CC(C)(C)c1ccc(Cn2cc(-c3ccc(O)cc3)nn2)cc1 | 1.3 µM | 1.8 µM | 5.6 µM |  |
|  | COc1ccc(-c2cn(Cc3ccc(C(C)(C)C)cc3)nn2)cc1 | 5.6 µM | 5.6 µM | 4 µM | Kd [4]: 4.8 µM; IC50 (HepG2): > 50 µM; IC50 (HeLa): > 50 µM; Kd [3]: 4.8 µM |
| Active | CC(C)(C)c1csc(N)n1 |  |  |  |  |
|  | COc1ccc(-c2cn(Cc3cc(C(F)(F)F)cc(C(F)(F)F)c3)nn2)cc1 | 6.2 µM | 9.8 µM | 14.1 µM | Kd [4]: 7 µM; IC50 (HepG2): 18.1 µM; IC50 (HeLa): 22.4 µM; Kd [3]: 3.1 µM |
|  | COc1ccc(-c2cn(Cc3ccc(C(C)(C)C)cc3)nn2)c(N)c1 | > 40 µM | > 40 µM | > 20 µM |  |
|  | CC(C)(C)c1ccc(Cn2cc(-c3ccc(O)cc3N)nn2)cc1 | 13.7 µM | 14.6 µM | 1.6 µM |  |
|  | C=CCNC1=C2C[C@@H](C)C[C@H](OC)[C@H](O)[C@@H](C)/C=C(\C)[C@H](OC(N)=O)[C@@H](OC)/C=C\C=C(/C)C(=O)NC(=CC1=O)C2=O [TANESPIMYCIN] |  |  | 3.03 µM | IC50 (HepG2): 8 µM; IC50 (HeLa): 19.4 µM |
| Active | Nc1cccs1 |  |  |  |  |
| Active | O=C(O)c1csc(-c2ccc(Cl)cc2)n1 |  |  |  |  |
|  | CC(C)(C)c1ccc(Cn2cc(-c3ccc(O)cc3[N+](=O)[O-])nn2)cc1 | 1.7 µM | 1.7 µM | 1.6 µM |  |
| Active | CCSc1ccc(N)s1 |  |  |  |  |
| Active | Nc1cc(-c2ccccc2)n[nH]1 |  |  |  |  |
|  | COc1cc(-c2cn(Cc3ccc(C(C)(C)C)cc3)nn2)cc(OC)c1OC | 2.7 µM | 2.7 µM | 1.8 µM |  |
